ChEMBL document CHEMBL1122076, “Synthesis of 2-(alkylamino)-5,6- and -6,7-dihydroxy-3,4-dihydroquinazolines and evaluation as potential dopamine agonists” (J Med Chem, 1982)
The source made the active and inactive calls. The calls are words filed in the database; no cut-off is given here.

System: not listed separately
Assay: Evaluated for the pKa value.
Assay type: physicochemical
Conditions: not given
Method in brief: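 Hydrochloride salt titrated to determine the pKa of the ammonium ion. Values for related analogues were estimated by extrapolating the pKa values of the corresponding dimethyl ethers.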

| SMILES | pKa |
| --- | --- |
| NC1=NCc2cc(O)c(O)cc2N1 | 12 |
| NC1CCc2cc(O)c(O)cc2C1 (stereo not given) | 9.84 |
| COc1cc2c(cc1OC)NC(N)=NC2 | 11.1 |
| NC1CCc2c(ccc(O)c2O)C1 (stereo not given) | 9.84 |
| NCCc1ccc(O)c(O)c1 [DOPAMINE] | 9.84 |

System: Canis familiaris
Assay: Evaluated for the percentage vasodilation in the renal artery produced by 3000 nmol administered intra-arterially.
Assay type: functional, Canis lupus familiaris
Conditions: not given
Method in brief: (§1)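 Anesthetized dogs fitted with an electromagnetic flow probe on the renal artery; a bent 25-gauge needle was inserted proximally into the artery for dosing. Phenoxybenzamine, 5 mg/kg ia, was infused first. A dopamine dose-response curve (11.75, 47, 188 nmol/dog) was run, then rising doses of test agent up to 3000 nmol were injected intra-arterially, each in 0.2 mL.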

| SMILES | Vasodilation |
| --- | --- |
| NC1=NCc2cc(O)c(O)cc2N1 | 50% |
| CCCN(CCC)C1=NCc2cc(O)c(O)cc2N1 | 50% |
| CNC1=NCc2cc(O)c(O)cc2N1 | 50% |

System: Canis familiaris
Assay: Evaluated for the percentage vasodilation in the renal artery produced by 3000 nmol administered intra-arterially; NA is No Antagonistic activity
Assay type: functional, organism-based
Conditions: Canis lupus familiaris
Method in brief: as §1

| SMILES | Vasodilation |
| --- | --- |
| CN(C)C1=NCc2c(ccc(O)c2O)N1 | inactive |
| CCCN(CCC)C1=NCc2c(ccc(O)c2O)N1 | inactive |
| NC1CCc2c(ccc(O)c2O)C1 (stereo not given) | inactive |
| CN(C)C1CCc2c(ccc(O)c2O)C1 (stereo not given) | inactive |
| NC1=NCc2c(ccc(O)c2O)N1 | inactive |
| CN(C)C1=NCc2cc(O)c(O)cc2N1 | inactive |
| CNC1=NCc2c(ccc(O)c2O)N1 | inactive |
